Measured values from ChEMBL document CHEMBL1782031, “Urea/thiourea derivatives of quinazolinone-lysine conjugates: synthesis and structure-activity relationships of a new series of antimicrobials” (2011).

How the values were obtained:
Format in all cases: functional
Conditions in all cases: read-out: DIZ
Pseudomonas fluorescens = test: Antibacterial activity against Pseudomonas fluorescens at 10 ug/disc after 24 hrs by disc diffusion method
Outline: (§1)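 Disc diffusion assay. Discs were held at 4 °C for 2 h so the compounds could diffuse, then incubated at 28 °C. Inhibition zone diameters were measured in mm after 24 h. Each compound was tested in triplicate.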

Xanthomonas oryzae = test: Antibacterial activity against Xanthomonas oryzae at 10 ug/disc after 24 hrs by disc diffusion method
Escherichia coli = test: Antibacterial activity against Escherichia coli at 10 ug/disc after 24 hrs by disc diffusion method; outline: as §1
[1] = Antibacterial activity against Xanthomonas campestris pvs. at 10 ug/disc after 24 hrs by disc diffusion method; outline: as §1
Bacillus subtilis = test: Antibacterial activity against Bacillus subtilis at 10 ug/disc after 24 hrs by disc diffusion method; outline: as §1

| Structure (SMILES) | zone of inhibition at 10 µg/disc (Pseudomonas fluorescens) [mm] | zone of inhibition at 10 µg/disc (Xanthomonas oryzae) [mm] | zone of inhibition at 10 µg/disc (Escherichia coli) [mm] | zone of inhibition at 10 µg/disc [1] [mm] | zone of inhibition at 10 µg/disc (Bacillus subtilis) [mm] |
| --- | --- | --- | --- | --- | --- |
| COC(=O)[C@H](CCCCNC(=O)Nc1ccc(Cl)cc1)NC(=O)CCc1nc2ccccc2c(=O)[nH]1 | 29 | 29 | 28 | 28 | 24 |
| O=C(CCCc1nc2ccccc2c(=O)[nH]1)N[C@@H](CCCCNC(=O)Nc1cccc(F)c1)C(=O)O | 35 | 36 | 36 | 34 | 35 |
| COC(=O)[C@H](CCCCNC(=S)Nc1ccccc1C)NC(=O)CCCc1nc2ccccc2c(=O)[nH]1 | 23 | 24 | 23 | 25 | 22 |
| CS(=O)(=O)NCCCC[C@H](NC(=O)CCCc1nc2ccccc2c(=O)[nH]1)C(=O)O | 12 | 10 | 11 | 11 | 12 |
| CC(=O)NCCCC[C@H](NC(=O)CCc1nc2ccccc2c(=O)[nH]1)C(=O)O | 13 | 14 | 10 | 12 | 11 |
| COC(=O)[C@H](CCCCNC(C)=O)NC(=O)CCCc1nc2ccccc2c(=O)[nH]1 | 7 | 8 | 9 | 6 | 8 |
